In general, MIC refers to the least concentration at which growth counts as inhibited. As usually defined, the IC50 is the concentration that inhibits the measured activity by half. Read a low IC50 as higher potency.

The results in this text go back to ChEMBL document CHEMBL1145530, “Synthesis and evaluation of isosteres of N-methyl indolo[3,2-b]-quinoline (cryptolepine) as new antiinfective agents” (Bioorg Med Chem, 2007).

≈ marks a conversion by molar mass, not a printed value. Calls of active or inactive are those of the source. The calls are words filed in the database; no cut-off is given here.

One experiment relates to Candida albicans. The experiment in a line: Antifungal activity against Candida albicans ATCC 90028. The format is functional. The procedure, abridged:
(§1)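 Broth microdilution following modified NCCLS methods, Franzblau variant for M. intracellulare. DMSO samples serially diluted in saline and tested in duplicate. Inoculum set by 0.5 McFarland. Media: C. albicans SDB or RPMI 1640; C. neoformans SDB; A. fumigatus YM broth (MIC) or RPMI-1640 + 5% Alamar Blue (IC50); M. intracellulare 7H9/OADC + 5% Alamar Blue. Top final concentration 20 µg/mL.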

The next experiment relates to Cryptococcus neoformans. Nature of the experiment: Antifungal activity against Cryptococcus neoformans ATCC 90113. The format is functional, organism-based. The procedure, abridged:
as §1

For another experiment, the system named is Aspergillus fumigatus. Nature of the experiment: Antifungal activity against Aspergillus fumigatus ATCC 90906. The format is functional, organism-based. To be noted: for MIC: in the assay text read “Antifungal” for “Antibacterial”. In outline:
as §1

Experiment [1] relates to Mycobacterium intracellulare. Nature of the experiment: Antibacterial activity against Mycobacterium intracellular ATCC 23068. The experiment is classed as functional, organism-based. In outline:
as §1

Experiment [2] is described as follows: Anti-infective activity against Plasmodium falciparum D6 infected red blood cells. The format is functional.
In experiment [3] the test system is Plasmodium falciparum. The experiment in a line: Anti-infective activity against Plasmodium falciparum W2 in erythrocytes. The experiment is classed as functional, organism-based.
The test system of a further experiment is Vero. The experiment in a line: Cytotoxicity against Vero cells. The format is cell-based. To be noted: Chlorocebus sabaeus. The procedure, abridged:
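VERO monkey kidney […] seeded at 25,000 cells/well and grown 24 h, then exposed to compound for 48 h, highest concentration 23.8 µg/ml. Viability by neutral red uptake. IC50 from growth-inhibition curves. DMSO as vehicle control.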

The next experiment concerns Leishmania donovani. The experiment in a line: Antileishmanial activity against Leishmania donovani promastigotes. The experiment is classed as functional, organism-based. In outline:
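L. donovani promastigotes from a 3-day culture in RPMI 1640 with 10% FCS, diluted to 5×10^5/mL. Drug dilutions made directly in the cell suspension. 48 h at 26 °C. Growth measured by Alamar Blue fluorescence at 544/590 nm. IC50 and IC90 from percent growth versus concentration.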

Experiment [4] relates to Plasmodium falciparum. Nature of the experiment: Anti-infective activity against Plasmodium falciparum D6 infected red blood cells up to 4.76 ug/mL. The experiment is classed as functional.
Experiment [5] relates to Plasmodium falciparum. The experiment in a line: Anti-infective activity against Plasmodium falciparum W2 in erythrocytes up to 4.76 ug/mL. The experiment is classed as functional, organism-based.

Consider `C[n+]1cccc2sc3ccccc3c21.[I-]`, for which the MIC with Candida albicans, in the experiment with Cryptococcus neoformans and in the experiment with Aspergillus fumigatus was above 20 µg/mL throughout. Besides, the IC50 was above 20 µg/mL in experiment [1], 1.5 µg/mL in experiment [2], 1.2 µg/mL in the experiment with Plasmodium falciparum [3] and above 23.8 µg/mL with Vero.

Take `C[n+]1c2ccc(C(=O)O)cc2cc2sc3ccccc3c21.[I-]`: the MIC with Candida albicans was above 20 µg/mL; against Cryptococcus neoformans it was above 20 µg/mL; in the experiment on Aspergillus fumigatus it was 10 µg/mL. In addition, the IC50 in experiment [1] is 20 µg/mL; in the experiment on Leishmania donovani it was 0.39 µg/mL; in the experiment with Plasmodium falciparum [3], 4.5 µg/mL; in the experiment on Vero, 7 µg/mL. The outcome in the experiment on Plasmodium falciparum [4] was inactive.

With `C[n+]1c2ccccc2cc2sc3ccccc3c21.O=S(=O)([O-])C(F)(F)F`, the MIC with Candida albicans is 10 µg/mL; with Cryptococcus neoformans it was above 20 µg/mL. Further, the IC50 was 6.5 µg/mL with Aspergillus fumigatus; 15 µg/mL in [1]; 0.27 µg/mL with Leishmania donovani; 0.34 µg/mL in experiment [2]; 0.3 µg/mL in the experiment on Plasmodium falciparum [3]; above 23.8 µg/mL with Vero.

As for `[I-].c1ccc(CCCCC[n+]2cccc3sc4ccccc4c32)cc1`, the MIC is above 20 µg/mL with Candida albicans, 20 µg/mL in the experiment with Cryptococcus neoformans and 20 µg/mL against Aspergillus fumigatus. In addition, the IC50 stood at 1.5 µg/mL in experiment [1]; 1.2 µg/mL in the experiment on Leishmania donovani; 0.27 µg/mL in experiment [2]; 0.22 µg/mL in the experiment with Plasmodium falciparum [3]; 20 µg/mL in the experiment on Vero.

With `N=C(N)c1ccc(OCCCCCOc2ccc(C(=N)N)cc2)cc1` [PENTAMIDINE], the midpoint of inhibition with Leishmania donovani, the IC50, lay at 0.7 µg/mL (≈ 2.06 µM).

Consider `C[n+]1c2ccccc2cc2[nH]c3ccccc3c21.[I-]` [CRYPTOLEPTINE IODIDE], for which the minimal inhibitory concentration (MIC) was 2 µg/mL against Candida albicans and above 20 µg/mL with Aspergillus fumigatus. Moreover, the IC50 in experiment [1] worked out at 15 µg/mL; in the experiment on Leishmania donovani it was 0.23 µg/mL; in [2], 0.18 µg/mL; in the experiment with Plasmodium falciparum [3], 0.35 µg/mL; in the experiment with Vero, 3.2 µg/mL.

In turn, `O=C(O)c1cn(C2CC2)c2cc(N3CCNCC3)c(F)cc2c1=O` [CIPROFLOXACIN] displayed an IC50 in experiment [1] of 0.35 µg/mL (≈ 1.06 µM).

On to `C[C@@H]1[C@H](O)[C@@H](C)/C=C/C=C/C=C/C=C/C=C/C=C/C=C/[C@H](O[C@@H]2O[C@H](C)[C@@H](O)[C@H](N)[C@@H]2O)C[C@@H]2O[C@](O)(C[C@@H](O)C[C@@H](O)[C@H](O)CC[C@@H](O)C[C@@H](O)CC(=O)O[C@H]1C)C[C@H](O)[C@H]2C(=O)O` [AMPHOTERICIN B], for which the MIC was 0.25 µg/mL (≈ 0.271 µM) against Candida albicans and 0.95 µg/mL (≈ 1.03 µM) against Cryptococcus neoformans. In the experiment with Aspergillus fumigatus, this molecule gave an IC50 of 0.85 µg/mL (≈ 0.92 µM).

As to `C[n+]1c2ccc(C#N)cc2cc2sc3ccccc3c21.[I-]`, the MIC with Candida albicans is above 20 µg/mL; with Cryptococcus neoformans, above 20 µg/mL; against Aspergillus fumigatus it was 20 µg/mL. For the same molecule, the IC50 in experiment [1] was above 20 µg/mL; in the experiment on Leishmania donovani, 2.6 µg/mL; in the experiment with Vero it was above 23.8 µg/mL. Also, the result in the experiment on Plasmodium falciparum [4] and with Plasmodium falciparum [5] was inactive.

With `CCN(CC)CCCC(C)Nc1ccnc2cc(Cl)ccc12` (centres undefined) [CHLOROQUINE], the IC50 was 0.02 µg/mL (≈ 0.0625 µM) in [2] and above 4.7 µg/mL in the experiment on Vero.

Regarding `COc1ccc2c(c1)cc1sc3ccccc3c1[n+]2C.[I-]`, the MIC is above 20 µg/mL against Candida albicans and 20 µg/mL against Aspergillus fumigatus. Further, the IC50 in the experiment with Cryptococcus neoformans is 8 µg/mL; in [1], above 20 µg/mL; in the experiment with Leishmania donovani it was 0.6 µg/mL; in [2] it was 0.74 µg/mL; in the experiment with Plasmodium falciparum [3], 0.74 µg/mL; in the experiment on Vero, above 23.8 µg/mL.

Take `C[n+]1cccc2sc3ccc([N+](=O)[O-])cc3c21.[I-]`: the MIC against Candida albicans, with Cryptococcus neoformans and against Aspergillus fumigatus was above 20 µg/mL each time. The IC50 was above 20 µg/mL in experiment [1]; above 40 µg/mL in the experiment with Leishmania donovani; 0.4 µg/mL in experiment [2]; 0.46 µg/mL in the experiment on Plasmodium falciparum [3]; above 23.8 µg/mL with Vero.

`C[n+]1c2ccccc2cc2sc3ccccc3c21.[I-]` gave an MIC with Aspergillus fumigatus above 20 µg/mL. Moreover, the IC50 in experiment [1] was above 20 µg/mL; in the experiment on Leishmania donovani, 0.35 µg/mL; in experiment [2] it was 1.6 µg/mL; with Plasmodium falciparum [3], 2 µg/mL; in the experiment on Vero, above 23.8 µg/mL.

On to `C[n+]1c2c(cc3ccccc31)Cc1ccccc1-2.[I-]`, for which the MIC against Candida albicans, with Cryptococcus neoformans and in the experiment on Aspergillus fumigatus was above 20 µg/mL throughout. The molecule further came in with an IC50 in experiment [1] above 20 µg/mL.

Consider `CN(C)c1ccc2sc3ccc[n+](C)c3c2c1`, for which the MIC in the experiment on Candida albicans, against Cryptococcus neoformans and with Aspergillus fumigatus was above 20 µg/mL each time. In addition, the IC50 in experiment [1] was 15 µg/mL; in the experiment with Leishmania donovani, 3 µg/mL; in experiment [2] it was 0.18 µg/mL; with Plasmodium falciparum [3], 0.2 µg/mL; in the experiment on Vero, above 23.8 µg/mL.

Turning to `C[n+]1c2ccc(Cl)cc2cc2sc3ccccc3c21.[I-]`, the minimum inhibitory concentration (MIC) turned out to be 2 µg/mL with Candida albicans, 15 µg/mL against Cryptococcus neoformans and 4 µg/mL against Aspergillus fumigatus. Moreover, the IC50 is above 20 µg/mL in [1]; 0.42 µg/mL with Leishmania donovani; 4 µg/mL in experiment [2]; 2.8 µg/mL with Plasmodium falciparum [3]; above 23.8 µg/mL in the experiment on Vero.

Regarding `C[n+]1c2ccc(C(N)=O)cc2cc2sc3ccccc3c21.[I-]`, the MIC in the experiment on Candida albicans, in the experiment with Cryptococcus neoformans and with Aspergillus fumigatus was above 20 µg/mL in each case. Further, the IC50 was above 20 µg/mL in experiment [1], 40 µg/mL in the experiment with Leishmania donovani and above 23.8 µg/mL with Vero. For the same molecule, the outcome with Plasmodium falciparum [4] and in the experiment with Plasmodium falciparum [5] was inactive.

Turning to `C[n+]1c2ccccc2cc2oc3ccccc3c21.[I-]`, the MIC against Candida albicans and with Cryptococcus neoformans was above 20 µg/mL throughout. The IC50 was 15 µg/mL with Aspergillus fumigatus; above 20 µg/mL in experiment [1]; 2.2 µg/mL in the experiment with Leishmania donovani; 0.28 µg/mL in [2]; 0.28 µg/mL in the experiment with Plasmodium falciparum [3]; above 23.8 µg/mL with Vero.

In the case of `C[C@@H]1CC[C@H]2[C@@H](C)C(=O)O[C@@H]3O[C@@]4(C)CC[C@@H]1[C@]32OO4` [ARTEMISININ], the IC50 is 0.02 µg/mL (≈ 0.0708 µM) in experiment [2], 0.02 µg/mL (≈ 0.0708 µM) in the experiment with Plasmodium falciparum [3] and above 4.7 µg/mL in the experiment on Vero.
